Source: PubChem BioAssay
An excerpt weighted towards active compounds, which were near 1.5% of everything screened.
APJ ag = APJ receptor agonism; P35414; activation, % at 20 µM; actives 0.11% (n = 330,000); AID 2520; CHO-K1 APJ PathHunter beta-arrestin, luminescence; 0% DMSO wells, 100% apelin;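 active = activation more than six SD over the plate average, tested at 20 µM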;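 note: 0% = DMSO alone and 100% = apelin-13 at 10 nM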
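Assay system – PathHunter CHO-K1 APJ (AGTRL-1) beta-arrestin reporter cells · Compound – one dose, 20 µM compound, 1% DMSO · Timing – compound 90 min 25 °C, reagent 1 h · Measured by – luminescence from split beta-galactosidase complementation, Galacton Star/Emerald II substrate · Measure – beta-arrestin recruitment to APJ as agonist activity, luminescent signal · Benchmarks – DMSO vs Apelin-13 10 nM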
CXCR6 inh = inhibitors of human CXCR6 receptor | inhibition, % at 20 µM | actives 0.36% (n = 360,000) | CHO-K1 PathHunter CXCR6 beta-arrestin, luminescence | AID 602244; in the data active = inhibition above about 34%, passing the limit was not always enough;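 note: antagonist mode with CXCL16 agonist at 10 nM final; 0% = 10 nM CXCL16 with DMSO and 100% = unstimulated wells without agonist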
Target sequence (O00574 whole entry, looked up): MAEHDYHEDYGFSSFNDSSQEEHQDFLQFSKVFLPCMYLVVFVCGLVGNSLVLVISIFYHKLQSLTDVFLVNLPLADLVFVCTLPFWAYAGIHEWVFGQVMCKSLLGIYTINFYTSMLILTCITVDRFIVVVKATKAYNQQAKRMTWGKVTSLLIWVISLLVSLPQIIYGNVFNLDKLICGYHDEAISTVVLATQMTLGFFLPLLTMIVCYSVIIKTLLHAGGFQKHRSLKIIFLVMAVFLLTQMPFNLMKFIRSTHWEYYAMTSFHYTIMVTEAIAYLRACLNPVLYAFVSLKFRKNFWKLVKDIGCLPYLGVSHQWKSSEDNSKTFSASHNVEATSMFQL
EBI2 block = blocks human EBI2 receptor beta-arrestin signaling | P32249 | EBI2 beta-arrestin recruitment, luminescence, 7a,25-OHC stimulated | inhibition, % at 5 µM | actives 0.81% (n = 360,000); in the data active = inhibition above about 38%;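 note: enzyme fragment complementation signal reports receptor beta-arrestin coupling in cells; 0% = agonist plus DMSO wells and 100% = wells without agonist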
APJ antag = blocks the human apelin receptor APJ; P35414; CHO-K1 APJ beta-arrestin complementation, luminescence; AID 2521; actives 0.32% (n = 330,000); inhibition, % at 20 µM;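 active = inhibition above about 40% at 20 µM, limit read from the data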;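 note: cells challenged with 10 nM apelin-13 agonist together with compound; plate controls were apelin-13 plus DMSO wells for no effect and DMSO wells lacking apelin-13 for full effect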
CCR6 antag = antagonists of human CCR6 receptor | P51684 | CHO-K1 CCR6 PathHunter beta-arrestin, luminescence, CCL20-stimulated | inhibition, % at 20 µM | actives 0.49% (n = 340,000) | AID 493098;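 active = compounds whose inhibition of the agonist-driven luminescence signal at 20 µM reaches about 50%, limit read from the data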;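 note: cells stimulated with CCL20 at 14 nM final; plate controls were DMSO with CCL20 for no effect and DMSO without agonist for full effect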
Target sequence (P51684 whole entry, looked up): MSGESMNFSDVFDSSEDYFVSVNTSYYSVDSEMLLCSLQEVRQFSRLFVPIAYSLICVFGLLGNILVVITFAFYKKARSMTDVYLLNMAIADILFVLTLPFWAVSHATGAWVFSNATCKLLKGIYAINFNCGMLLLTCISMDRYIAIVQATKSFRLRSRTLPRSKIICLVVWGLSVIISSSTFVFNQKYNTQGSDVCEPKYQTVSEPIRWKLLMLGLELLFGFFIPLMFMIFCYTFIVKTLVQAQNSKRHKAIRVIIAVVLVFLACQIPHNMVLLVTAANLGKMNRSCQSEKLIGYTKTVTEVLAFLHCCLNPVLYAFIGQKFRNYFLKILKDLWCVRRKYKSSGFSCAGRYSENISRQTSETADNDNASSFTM
EBI2 conf = confirmation of human EBI2 receptor antagonists. EBI2 beta-arrestin luminescence, 7a,25-OHC antagonism. actives 29% (n = 2,400). AID 651997. inhibition, % at 5 µM. shares compounds with EBI2 block;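 active = inhibition of at least 50%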
EBI2 agonist = EBI2 agonism counter-screen | shares compounds with EBI2 block | EBI2-expressing cells, agonist mode, luminescence, 60 min; 0% vehicle, 100% 7α,25-dihydroxycholesterol control | activation, % at 5 µM | 2,400 tested, under 10 active | AID 652000;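 active = activation of at least 50%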
bGal counter = counter-screen for EBI2 antagonists: E. coli beta-galactosidase inhibition; shares compounds with EBI2 block; purified beta-galactosidase, luminescent Galacton Star, 15 min; inhibition, % at 5 µM; actives 1% (n = 2,400);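 active = replicate-average signal at least 3 plate SD below neutral wells, shown as high inhibition, flagging enzyme-inhibiting false positives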;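 note: 0% = DMSO wells with enzyme and 100% = wells lacking enzyme; higher means stronger loss of beta-gal luminescence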
* hit, by the source's call; / = no result shown.

SMILES | APJ ag | CXCR6 inh | EBI2 block | APJ antag | CCR6 antag | EBI2 conf | EBI2 agonist | bGal counter
Brc1cccc(-c2nnc3sc(CN4CCCCC4)cn23)c1 | -3.5 | -6.1 | 5.9 | 10.1 | 2.3 | / | / | /
Cc1cccc(N(C)c2ncnc3onc(-c4ccc(F)cc4)c23)c1C | 2.2 | -6.5 | 62.5* | -48.7 | 9.1 | 26.9 | -1.9 | -7.2
O=C1OCCC1Sc1nnc(-c2ccccc2Cl)n1Cc1ccccc1 (configuration not stated) | -3.1 | 4.1 | 53.5* | 4.6 | -5.1 | 12.0 | -0.4 | -7.4
Cc1cccc(C(=O)N2CCN(c3ccc([N+](=O)[O-])c(N4CCOCC4)c3)CC2)c1 | 0.4 | -2.9 | 12.9 | 11.4 | -4.7 | / | / | /
NS(=O)(=O)c1ccc(CCNC(=O)C2CCN(S(=O)(=O)c3ccc(Br)s3)CC2)cc1 | -2.4 | -7.0 | -6.6 | 1.7 | 13.3 | / | / | /
COc1ccc(S(=O)(=O)N2CCN(C(=O)c3cc(C)on3)CC2)cc1 | -0.3 | -6.1 | -13.2 | 2.0 | -1.5 | / | / | /
O=C(/C=C/c1ccccc1)N1CCCN(C(=O)/C=C/c2ccccc2)CC1 | -4.2 | -8.1 | 79.4* | 6.3 | -2.2 | 52.9* | -1.0 | -12.9
CCOC(=O)c1ccc(N=c2sc(C(=O)OC)cc(=O)n2C2CC2)cc1 | 0.8 | 0.7 | 34.9 | 3.5 | 3.3 | / | / | /
O=C(CSc1ccc2c(c1)OCCO2)NCCc1ccc(Cl)cc1Cl | -0.5 | -1.6 | 62.8* | -19.8 | 3.8 | 27.3 | -0.3 | -12.3
CCOc1ccc(CCN2C(=S)N([C@@H](CC(C)C)CN3CCCC3CN3C(=S)NC[C@@H]3CC(C)C)C[C@@H]2Cc2ccc(O)cc2)cc1 (some centres not stated) | / | 0.6 | 27.1 | / | 13.5 | / | / | /
Cc1ccc2cccc(OCC(=O)NCCC3=CCCCC3)c2n1 | -0.1 | -7.9 | 47.7* | 8.9 | 19.2 | 23.5 | 1.4 | 2.4
CC(C)c1ccc(Oc2cccc3c2S(=O)(=O)N(C2CCCC2)CC(COCc2ccccc2)O3)cc1 (configuration not stated) | / | 6.3 | 14.1 | / | 4.4 | / | / | /
CSCc1ccc(C(=O)NCc2ccc(C)cc2)cc1 | -3.0 | 5.7 | 63.5* | -2.7 | 11.2 | 35.9 | 0.3 | -11.6
COc1ccc(S(=O)(=O)N2CCN(CCOc3ccccc3Cl)CC2)cc1OC | -5.2 | -5.8 | -2.2 | 2.5 | 10.7 | / | / | /
CCOCCCNS(=O)(=O)c1ccc(NC(=O)C2CC(=O)N(c3ccc(C)cc3)C2)cc1 (configuration not stated) | -1.8 | -4.5 | 65.0* | 2.9 | 20.2 | 39.0 | -1.6 | -11.6
CC(C)(C)OC(=O)N(CCc1ccccc1)Cc1ccc(OCc2cccc(NC(=O)/C=C/c3ccccc3)c2)cc1 | / | 5.3 | 58.9* | / | 2.1 | 15.3 | 1.4 | 4.9
Cc1ccc(C(C)C)c(OCC(=O)N2CCN(c3ncccn3)CC2)c1 | 0.2 | 4.1 | 48.4* | -0.1 | -0.6 | 44.0 | -0.2 | 0.0
N#CC(c1ccc(Cl)nn1)c1c(F)cccc1Cl (configuration not stated) | -4.9 | 8.0 | 0.5 | 7.3 | 13.6 | / | / | /
O=C(COc1ccc(Cl)cc1)N1CCN(C(=O)c2ccccc2F)CC1 | -3.2 | 6.1 | 81.6* | -5.9 | 7.5 | 49.9 | 1.7 | 6.1
CCOC(=O)N1CCN(C(=O)c2cc3cc(F)ccc3[nH]2)CC1 | 0.6 | 2.3 | 80.8* | -4.2 | 2.0 | 53.4* | 0.0 | -2.2
COc1ccc(CCNC(=O)c2cccc(C(=O)NCCc3ccc(OC)cc3)n2)cc1 | 5.6 | 10.2 | 50.0* | 7.0 | 9.7 | 38.4 | -0.3 | -23.4
Cc1ccccc1Nc1c([N+](=O)[O-])ccc2c1=NC1(CCCCC1)N=2 | 2.4 | 12.4 | 56.1* | -25.6 | 3.0 | 15.1 | 1.2 | 0.8
COc1cc(/C=C2\CC/C(=C\c3cc(OC)c(OC)c(OC)c3)C2=O)cc(OC)c1OC | -3.3 | 4.4 | 32.9 | 16.7 | 2.2 | / | / | /
CCOc1ccccc1NC(=O)COC(=O)CSc1ccc(Cl)cc1 | -0.7 | -19.8 | -8.5 | -9.7 | -2.0 | / | / | /
Cc1ccc2[nH]c3c(c2c1)CN(C(=O)CN1c2ccc(F)cc2CCC1C)CC3 (configuration not stated) | 3.1 | 2.9 | 46.2* | -7.9 | -1.9 | 9.4 | 0.3 | 2.8
SMILES | APJ ag | CXCR6 inh | EBI2 block | APJ antag | CCR6 antag | EBI2 conf | EBI2 agonist | bGal counter
O=[N+]([O-])c1ccc(N2CCC(=NOCc3ccc(Cl)cc3)CC2)cc1 | -0.8 | -1.5 | 52.9* | 5.6 | 18.4 | 26.0 | -0.8 | -7.5
CSc1cccc(NC(=S)NC(=O)c2cccnc2)c1 | -4.4 | 26.2 | 6.7 | 23.6 | 40.8 | / | / | /
CCCCn1c2ccc(F)cc2c2nnc(SCCN3CCOCC3)nc21 | -1.6 | 4.6 | 63.4* | 4.3 | 0.8 | 30.8 | 0.4 | 9.2
COCCCn1c(=O)/c(=C\c2ccccc2OC(F)F)s/c1=C(/C#N)C(=O)NC(C)C | 0.2 | 11.2 | 60.0* | 0.4 | 2.0 | 50.6* | 0.4 | -0.3
CCOC(=O)C1CCN(C2=NC(=O)/C(=C/c3ccc(Cl)cc3)S2)CC1 | -2.1 | 6.3 | 86.7* | 8.4 | -2.8 | 65.9* | 0.1 | 5.2
CCOC(=O)c1ccc(CNC(=O)c2cc(COc3ccccc3SC)on2)o1 | -3.4 | 4.0 | 7.7 | -0.1 | 12.2 | / | / | /
COC(=O)N/N=C/c1ccc(OS(=O)(=O)c2ccc(C)cc2)c(OC)c1 | -1.4 | -6.4 | -2.0 | -8.5 | 2.6 | / | / | /
C=CCn1c(SCC(=O)NNC(=O)Nc2cccc(Cl)c2)nnc1-c1ccccc1 | -2.4 | 7.1 | 60.5* | 4.4 | 15.2 | 11.5 | -0.9 | -10.2
CCN(CC(=O)NCc1ccc(Cl)cc1)C(=O)CSc1ccc(Br)cc1 | -0.4 | 3.9 | 67.8* | 4.7 | -1.5 | 35.4 | -0.1 | 5.3
O=C(NC1CC(=O)N(c2ccc(Cl)cc2)C1)N1CCN(C(=O)c2ccco2)CC1 (configuration not stated) | -1.8 | -1.2 | 66.4* | -6.7 | 2.9 | 48.5 | -0.6 | 5.3
O=C(CSc1ccc(Br)cc1)N1CCN(C(=O)c2ccco2)CC1 | -2.1 | -7.4 | 82.5* | -17.5 | 3.9 | 69.1* | 0.3 | 2.1
CCc1cc2cc(C(=O)N3CCN(c4ccccc4)CC3)sc2s1 | -5.7 | -1.5 | 83.0* | 7.3 | -13.7 | 46.1 | -1.6 | -14.6
C=CCC1C=C(C)CC(CC=C)N1 (configuration not stated) | -0.8 | -3.2 | 0.2 | 1.6 | -5.8 | / | / | /
O=C(OCc1nnc(-c2ccc([N+](=O)[O-])cc2)o1)C1CCN(C(=O)c2ccc(F)cc2)CC1 | 1.4 | -3.6 | -2.0 | -86.7 | 4.9 | / | / | /
Cc1cccc(/C=C/C(=O)c2ccc(N3CCOCC3)cc2)c1 | -2.5 | / | / | 12.1 | / | / | / | /
CCOc1ccc(N2CC(C(=O)Nc3ccc(S(=O)(=O)N4CCCC4)cc3)CC2=O)cc1 (configuration not stated) | 2.2 | 4.8 | 53.4* | 1.1 | 1.3 | 44.1 | 0.8 | 2.1
CCCOc1ccc(-c2nc(SCc3ccccc3)[nH]c(=O)c2C#N)cc1OC | -3.6 | -6.6 | 1.4 | 9.4 | 7.7 | / | / | /
Cc1occc1-c1nnc(SCC(=O)NCCc2ccccc2)n1Cc1ccccc1 | -2.4 | 6.9 | 89.9* | -3.0 | 7.4 | 78.1* | 0.5 | 5.5
CCc1ccc(S(=O)(=O)/N=C2\C=C(Nc3ccc(C(=O)O)cc3)C(=O)c3ccccc32)cc1 | -3.6 | 14.1 | -7.7 | 0.7 | 16.4 | / | / | /
